Screening data as filed in PubChem.
SR-BI DiI inh: mouse SR-BI HDL lipid transfer inhibition; hit rate 0.96% among 320,000; inhibition, % at 12.5 µM; ldlA[mSR-BI] CHO cells, DiI-HDL uptake fluorescence, 3 h; AID 488896; Q61009;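 active = mean replicate inhibition of at least 70% and a set share of replicates each scoring 70 or more; inconclusive = meets just one of the two criteria; inactive = fails both criteria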;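 note: 0% = median of neutral control wells and 100% = median of positive control wells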
Target sequence (Q61009 whole entry, looked up): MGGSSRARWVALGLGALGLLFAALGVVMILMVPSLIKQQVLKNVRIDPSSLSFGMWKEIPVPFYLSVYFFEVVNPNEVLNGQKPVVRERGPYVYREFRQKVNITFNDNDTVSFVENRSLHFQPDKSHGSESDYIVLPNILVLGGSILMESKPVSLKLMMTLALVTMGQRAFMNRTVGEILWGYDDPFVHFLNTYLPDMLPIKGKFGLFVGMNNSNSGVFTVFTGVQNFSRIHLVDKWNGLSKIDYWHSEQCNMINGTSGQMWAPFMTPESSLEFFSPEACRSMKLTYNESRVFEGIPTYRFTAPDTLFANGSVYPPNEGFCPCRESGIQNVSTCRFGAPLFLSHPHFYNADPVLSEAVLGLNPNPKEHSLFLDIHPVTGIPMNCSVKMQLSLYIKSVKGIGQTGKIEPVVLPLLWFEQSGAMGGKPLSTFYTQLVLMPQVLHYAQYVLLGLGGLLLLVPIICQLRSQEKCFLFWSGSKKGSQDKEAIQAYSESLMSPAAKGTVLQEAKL
ARNT-TACC3 inh: disrupts binding between human ARNT and TACC3 | AID 623870 | AlphaScreen His-ARNT PAS-B/GST-TACC3 binding, luminescence; TACC3 fragment carries E629A point mutation | inhibition, % at 9.99 µM | hit rate 0.66% among 390,000 | Q9Y6A5;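 active = mean inhibition of replicates at least 50% and at least half of replicates each reaching 50%; inconclusive = half or more replicates reach 50% but mean below 50%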;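 note: 0% = complete ARNT plus TACC3 wells and 100% = ARNT alone without TACC3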
SR-BI uptake up: enhances SR-BI lipid uptake from DiI-HDL; CHO ldlA[mSR-BI] cells, DiI-HDL uptake fluorescence, 3 h; 100 = double the neutral-control signal; hit rate 0.096% among 320,000; activation, % at 12.5 µM;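 active = mean replicate activation of at least 60% and every replicate at or above 60%; inconclusive = mean or all-replicate condition met, but not both; inactive = mean below 60% and not all replicates reaching 60%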;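 note: 0% = median plate neutral-control signal and 100% = twice that signal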
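material = CHO ldlA[mSR-BI] cells | medium = Ham's F12 with 0.5% BSA, HEPES 25 mM, pH 7.4 | reagent = fluorescent DiI-HDL, 10 µg/mL final | compound dosing = single-point compound dose | incubation = 3 h, 37 °C | measured by = bottom-read fluorescence, 550/595 nm | measure = HDL uptake via cellular fluorescence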
miR-122 sensor: inhibitors of miR-122 in Huh7 cells; Huh7 miR-122 Renilla luciferase sensor, 48 h; neutral wells = 0, positive control = 100; activation (reporter increase), % at 12.5 µM; hit rate 0.3% among 340,000; AID 602342;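 active = mean replicate activation score at least 90 and every replicate individually at or above 90; inconclusive = only one of the two criteria met; inactive = neither criterion met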;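 note: higher luciferase means less miR-122 activity so hits act as miR-122 inhibitors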
CAL PDZ FP-1: inhibitors of human CAL PDZ peptide binding | purified CAL PDZ, TMR-peptide fluorescence polarization, 1 h | inhibition, % at 24.9 µM | hit rate 0.92% among 300,000;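 active = mean inhibition of at least 30% with at least half of replicates also reaching 30%; inconclusive = no clear call, values can overlap the other calls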;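 note: 0% = DMSO neutral control and 100% = excess unlabeled competitor peptide PRC23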
CAL PDZ FP-2: inhibitors of human CAL PDZ peptide binding. Q9HD26. purified CAL PDZ, TMR-peptide fluorescence polarization, 1 h. inhibition, % at 20 µM. hit rate 0.02% among 330,000;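 active = highest replicate inhibition of at least 40%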;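 note: plate controls were DMSO neutral control wells for no effect and unlabeled competitor peptide control wells for full effect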
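Material: tagged CAL PDZ protein CerCALP, purified; buffer or medium: sodium phosphate/NaCl buffer pH 7.4 with TCEP, IgG, Thesit; also added: fluorescent TMR peptide probe; schedule: 1 h incubation at room temperature before polarization reading; technique: fluorescence polarization from S- and P-plane intensities, G-factor corrected; control set: unlabelled peptide and DMSO controls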
Active calls of the source: *; u = inconclusive; x = no result given; + = active, no number; [ ] = remark or other dose. An excerpt weighted towards active compounds, which were near 2.1% of everything screened.

SMILES	SR-BI DiI inh	ARNT-TACC3 inh	SR-BI uptake up	miR-122 sensor	CAL PDZ FP-1	CAL PDZ FP-2
COc1ccc(Cl)cc1C(=O)NNC(=O)CNC(=O)c1ccc(C)s1	-14.0	-2.2	14.0	3.9	54.0*	1.1
COc1ccc(S(=O)(=O)Nc2ccc3c(c2)C(=O)N([C@H](C)CO)C[C@H](C)[C@H](CN(C)C(=O)Nc2ccc(C(F)(F)F)cc2)OCCCC[C@@H](C)O3)cc1	x	11.5	x	13.5[16.7 µM]	x	x
Clc1ccc(-c2csc(N/N=C/c3ccc4c(c3)OCO4)n2)cc1	109.0*	-3.1	-109.0	x	0.8	-2.4
C[C@@]12C(=O)N(c3ccc(Br)cc3)C(=O)N1[C@@H]1c3ccccc3OC[C@@H]1[C@H]2c1ccccc1	18.2	-0.2	-18.2	-4.4	-2.2	-0.1
Cc1nnc(NC(=O)CSc2ccc3nnc(-c4ccccn4)n3n2)s1	-17.3	39.9	17.3	x	-3.2	-1.7
O=C(C1CCOCC1)N1CC[C@@H]2[C@H](CO)Nc3ccc(-c4ccc(F)cc4)cc3[C@@H]21	x	0.3	x	-10.6[16.7 µM]	x	x
Cc1cccc(S(=O)(=O)N2CC[C@@H]3[C@H](CO)N(C)c4ccc(C#Cc5ccc(F)cc5)cc4[C@@H]32)c1	x	48.0*	x	-2.0[16.7 µM]	x	x
C=Cc1cccc(NC(=O)c2ccc(NC(=O)c3ccco3)cc2)c1	92.4*	1.9	-92.4	x	2.1	-0.6
O=C(Nc1cccc2ccccc12)/C(=C/c1ccc([N+](=O)[O-])cc1)NC(=O)c1ccccc1	10.3	-5.1	-10.3	238.0*	68.0*	-1.3
CC(C)Nc1nc(-c2ccccn2)nc(-c2ccccc2)c1C#N	-5.5	x	5.5	5.2	9.2	-1.4
CCCCn1c(SCC(=O)Nc2nnc(CC)s2)nc2c1c(=O)n(C)c(=O)n2C	-19.8	7.2	19.8	237.4*	x	-3.2
COCC(=O)Nc1ccc2c(c1)C(=O)N(C)C[C@H](OC)[C@H](C)CN(Cc1cccc(F)c1)[C@@H](C)CO2	x	-6.3	x	x	x	x
CCCC#Cc1ccc2c(c1)O[C@@H](CN(C)Cc1ccncc1)[C@H](C)CN([C@@H](C)CO)S2(=O)=O	x	-4.4	x	7.4[16.7 µM]	x	x
COc1ccc(/C=C2\Sc3ccc(C(=O)NCCCN4CCCC4)cc3N(C)C2=O)cc1OC	77.8*	22.4	-77.8	-1.3	-4.8	-2.6
O=C1c2cccc3cccc(c23)C(=O)N1CC1CCN(CC(O)COCc2ccc3c(c2)OCO3)CC1 (stereo not drawn)	70.2*	12.7	-70.3	x	-4.1	-2.9
CCn1c(C)c(/C=N/Nc2nc3ccccc3s2)c2ccccc21	112.4*	-1.3	-112.5	4.3	-6.7	x
Cc1cc(C(=O)COC(=O)C2CCN(C(=O)c3ccc(Cl)cc3)CC2)c(C)n1CC1CCCO1 (stereo not drawn)	38.9	5.6	-38.9	x	66.5*	5.6
Nc1nonc1C(=O)N1CCCC1	8.5	-20.7	-8.5	247.0*	-0.4	-1.9
COc1ccc(NC(=O)n2ncc3c(C)cccc32)cc1OC	x	7.1	x	-5.8	0.8	0.4
CCOc1ccc(N2CC(C(=O)Nc3cccc(S(=O)(=O)NC4=NCCC4)c3)CC2=O)cc1 (stereo not drawn)	x	11.7	x	-3.0	44.9*	-5.5
C[C@@H]1CCCCO[C@@H](CN(C)Cc2ccccc2)[C@H](C)CN([C@H](C)CO)C(=O)c2cc(NS(=O)(=O)c3cn(C)cn3)ccc2O1	x	-19.5	x	4.8[16.7 µM]	x	x
Cc1noc(C)c1NC(=O)Nc1ccc2c(c1)C(=O)N([C@H](C)CO)C[C@H](C)[C@@H](CN(C)C(=O)C1CCCCC1)OCCCC[C@H](C)O2	x	-9.4	x	-0.8[16.7 µM]	x	x
O=C(COc1ccc(Cl)cc1)Nc1cc(NC(=O)COc2ccc(Cl)cc2)cc(C(=O)O)c1	-29.4	-8.3	29.4	2.2	86.5*	x
COc1ccc(C(=O)Nc2cccc(C(=O)N/N=C/c3ccc(OC)cc3OC)c2)cc1	89.5*	5.6	-89.5	x	-5.8	-3.1
Cc1nc(NCCc2ccc(F)cc2)c(C#N)c(C)c1[N+](=O)[O-]	42.9	-3.3	-42.9	x	-5.7	0.1
SMILES	SR-BI DiI inh	ARNT-TACC3 inh	SR-BI uptake up	miR-122 sensor	CAL PDZ FP-1	CAL PDZ FP-2
COc1cc(/C=N/Nc2nc3ccccc3o2)cc(OC)c1O	46.1	12.9	-46.1	14.2	0.1	1.2
O=C(O)c1cc(=S)nc[nH]1	-21.1	73.1*	21.1	1.4	x	0.7
CO[C@@H]1CN(C)C(=O)c2ccc(NS(=O)(=O)c3ccccc3)cc2OC[C@H](C)N(Cc2cccnc2)C[C@@H]1C	x	28.1	x	x	x	x
CCc1c(C(=O)N/N=C/c2ccc(OCc3ccc(F)cc3)c(OC)c2)nnn1-c1nonc1N	75.8*	-3.6	-75.8	x	-4.5	-1.2
O=C(N/N=C/c1cc2c(cc1Br)OCO2)c1cccnc1	30.1	x	-30.1	x	-4.1	-2.7
O=C(CN1CCOCC1)N[C@H]1CC[C@H](CCNC(=O)C2CCCC2)O[C@H]1CO	x	3.5	x	15.3[16.7 µM]	x	x
CCOC(=O)C1=C(CN2CCC(C)CC2)NC(=O)NC1c1ccc(Cl)cc1 (stereo not drawn)	77.8*	1.1	-77.8	-2.4	-2.3	-1.8
Cc1ccc(NC(=O)CN(C)C(=O)COc2cccc3ccc(C)nc23)cc1	16.0	x	-16.0	30.0	70.7*	-0.3
[O-][n+]1onc2c1CCc1c-2nc(-c2ccccc2)n1OCc1ccccc1	79.7*	-8.3	-79.7	-0.8	0.0	-0.4
Cc1ccccc1OCC(=O)OCC(=O)c1cc(C)n(C2CC2)c1C	x	0.9	x	-2.4	46.5*	-2.2
CCOC(=O)C1CCN(CC(O)COCc2ccc3c(c2)OCO3)CC1 (stereo not drawn)	-10.1	-3.3	10.1	-0.5	-1.9	-2.7
O=C(C[C@@H]1C[C@H]2c3cc(NC(=O)Nc4ccccc4F)ccc3O[C@H]2[C@@H](CO)O1)NCCc1ccccc1	x	-2.6	x	-0.2[16.7 µM]	x	x
C[C@H]1CN([C@@H](C)CO)C(=O)CCCn2cc(nn2)CO[C@H]1CN(C)S(=O)(=O)c1ccc(-c2ccccc2)cc1	x	11.0	x	-5.3[16.7 µM]	x	x
O=C(Nc1ccc(CN2CCOCC2)cc1)c1ccc(-c2cccc(Cl)c2)o1	30.9	-9.5	-30.9	-4.9	89.2*	-3.0
O=C(c1cnn2c(C(F)F)cc(-c3ccccc3)nc12)N1CCN(Cc2ccc3c(c2)OCO3)CC1	78.2*	3.4	x	x	-2.2	-3.4
O=C(C[C@@H]1CC[C@@H]2[C@H](COC[C@H](O)CN2S(=O)(=O)c2cccc(Cl)c2)O1)NC1Cc2ccccc2C1	x	15.2	x	-3.3[16.7 µM]	x	x
COc1ccc(CCNc2cc(C)nc3c(-c4ccccc4OC)cnn23)cc1OC	90.9*	7.0	-90.9	-6.9	-1.2	-2.5
O=C(c1cc(-c2ccncc2)nc2c(Cl)cccc12)N1CCN(c2ccccc2F)CC1	72.8*	12.7	-72.8	18.0	-4.8	-2.0
C[C@@H]1CN([C@@H](C)CO)C(=O)c2cc(NC(=O)C3CCCCC3)ccc2O[C@@H](C)CCCCO[C@H]1CN(C)C(=O)NC1CCCCC1	x	-2.7	x	-8.6[16.7 µM]	x	x
COCC(C)n1c(SCC(=O)N2CC(=O)Nc3ccccc32)nc2ccccc2c1=O (stereo not drawn)	-4.3	3.4	4.3	x	46.7*	-1.8
CCOc1ccc(Cl)cc1S(=O)(=O)n1cnc2cc(C)c(C)cc21	4.0	18.1	-4.0	183.2*	-5.1	0.5
